Reference: ChEMBL document CHEMBL1156517, “Targeting thyroid hormone receptor-beta agonists to the liver reduces cholesterol and triglycerides and improves the therapeutic index” (Proc Natl Acad Sci U S A, 2007)

Tests used:
Design in all cases: dose 5 mg/kg, route oral
Conditions in all cases: in vivo
Thymus = assay: Biodistribution in Sprague-Dawley rat thymus at 5 mg/kg, po after 24 hrs; format: ADME, organism-based
In short: (§1)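 Male SD rats (n = 4 per group) were given [¹⁴C]-labelled compound at 5 mg/kg per os. They were killed 3 and 24 h after dosing. Harvested tissues were processed and radioactivity was measured directly by liquid scintillation counting.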

[1] = Biodistribution in Sprague-Dawley rat stomach C&W at 5 mg/kg, po after 3 hrs; format: ADME, organism-based; in short: as §1
Heart = assay: Biodistribution in Sprague-Dawley rat heart at 5 mg/kg, po after 24 hrs; format: ADME, organism-based
In short: (§2)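 Male SD rats (n = 4 per group) were dosed orally with [¹⁴C]-labelled prodrug at 5 mg/kg. Animals were killed 3 or 24 h after dosing. Harvested tissues, blood and plasma were processed and analysed directly for radioactivity by liquid scintillation counting.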

[2] = Biodistribution in Sprague-Dawley rat large intestine at 5 mg/kg, po after 3 hrs; format: ADME, organism-based
In short: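 Male SD rats (n = 4 per group) were given a single oral dose of [¹⁴C]-labelled prodrug at 5 mg/kg. They were killed at 3 and 24 h after dosing. Harvested tissues were processed and analysed directly by liquid scintillation counting to give tissue radioactivity concentrations.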

[3] = Biodistribution in Sprague-Dawley rat large intestine C&W at 5 mg/kg, po after 3 hrs; format: ADME, organism-based; in short: as §2
Muscle tissue [4] = assay: Biodistribution in Sprague-Dawley rat muscle at 5 mg/kg, po after 3 hrs; format: ADME, organism-based; in short: as §2
[5] = Biodistribution in Sprague-Dawley rat bone marrow at 5 mg/kg, po after 3 hrs; format: ADME, organism-based; in short: as §2
[6] = Biodistribution in Sprague-Dawley rat small intestine C&W at 5 mg/kg, po after 3 hrs; format: ADME, organism-based; in short: as §2
[7] = Biodistribution in Sprague-Dawley rat urinary bladder at 5 mg/kg, po after 24 hrs; format: ADME, organism-based; in short: as §1
[8] = Biodistribution in Sprague-Dawley rat bone marrow at 5 mg/kg, po after 24 hrs; format: ADME, organism-based; in short: as §2
Zone of skin = assay: Biodistribution in Sprague-Dawley rat skin at 5 mg/kg, po after 3 hrs; format: ADME, organism-based; in short: as §2
Pancreas [9] = assay: Biodistribution in Sprague-Dawley rat pancreas at 5 mg/kg, po after 24 hrs; format: ADME, organism-based; in short: as §2
[10] = Biodistribution in Sprague-Dawley rat mesenteric lymph at 5 mg/kg, po after 3 hrs; format: ADME, organism-based, Mesenteric lymph node; in short: as §2
[11] = Biodistribution in Sprague-Dawley rat large intestine C&W at 5 mg/kg, po after 24 hrs; format: ADME, organism-based; in short: as §2
[12] = Biodistribution in Sprague-Dawley rat cervical lymph node at 5 mg/kg, po after 3 hrs; format: ADME, organism-based; in short: as §2
[13] = Biodistribution in Sprague-Dawley rat stomach at 5 mg/kg, po after 3 hrs; format: ADME, organism-based; in short: as §1
[14] = Biodistribution in Sprague-Dawley rat small intestine C&W at 5 mg/kg, po after 24 hrs; format: ADME, organism-based; in short: as §2
Thyroid gland = assay: Biodistribution in Sprague-Dawley rat thyroid at 5 mg/kg, po after 3 hrs; format: ADME, organism-based; in short: as §1
[15] = Biodistribution in Sprague-Dawley rat small intestine at 5 mg/kg, po after 24 hrs; format: ADME, organism-based; in short: as §2
[16] = Biodistribution in Sprague-Dawley rat epididymal fat at 5 mg/kg, po after 3 hrs; format: ADME, organism-based, Adipose tissue; in short: as §2
Plasma = assay: Biodistribution in Sprague-Dawley rat plasma at 5 mg/kg, po after 24 hrs; format: ADME, organism-based; in short: as §2
Lung = assay: Biodistribution in Sprague-Dawley rat lung at 5 mg/kg, po after 24 hrs; format: ADME, organism-based; in short: as §2
Brain = assay: Biodistribution in Sprague-Dawley rat brain at 5 mg/kg, po after 24 hrs; format: ADME, organism-based; in short: as §2
[17] = Biodistribution in Sprague-Dawley rat stomach C&W at 5 mg/kg, po after 24 hrs; format: ADME, organism-based; in short: as §1
Spleen = assay: Biodistribution in Sprague-Dawley rat spleen at 5 mg/kg, po after 24 hrs; format: ADME, organism-based; in short: as §2
Prostate gland = assay: Biodistribution in Sprague-Dawley rat prostate at 5 mg/kg, po after 3 hrs; format: ADME, organism-based; in short: as §2
Pancreas [18] = assay: Biodistribution in Sprague-Dawley rat pancreas at 5 mg/kg, po after 3 hrs; format: ADME, organism-based; in short: as §2
Blood = assay: Biodistribution in Sprague-Dawley rat blood at 5 mg/kg, po after 3 hrs; format: ADME, organism-based; in short: as §2
[19] = Biodistribution in Sprague-Dawley rat urinary bladder at 5 mg/kg, po after 3 hrs; format: ADME, organism-based; in short: as §1
Muscle tissue [20] = assay: Biodistribution in Sprague-Dawley rat muscle at 5 mg/kg, po after 24 hrs; format: ADME, organism-based; in short: as §2

Cc1cc(OCP2(=O)OCC[C@@H](c3cccc(Cl)c3)O2)cc([14CH3])c1Cc1ccc(O)c(C(C)C)c1 (stereo not given in full)
Drug uptake (Thymus): 0.01 nmol/g
Drug uptake [1]: 24.52 nmol/g
Drug uptake (Heart): 0.05 nmol/g
Drug uptake [2]: 1.23 nmol/g
Drug uptake [3]: 4.68 nmol/g
Drug uptake (Muscle tissue [4]): 0.07 nmol/g
Drug uptake [5]: 0.06 nmol/g
Drug uptake [6]: 39.69 nmol/g
Drug uptake [7]: 0.05 nmol/g
Drug uptake [8]: 0.01 nmol/g
Drug uptake (Zone of skin): 0.08 nmol/g
Drug uptake (Pancreas [9]): 0.25 nmol/g
Drug uptake [10]: 16.61 nmol/g
Drug uptake [11]: 2.5 nmol/g
Drug uptake [12]: 0.12 nmol/g
Drug uptake [13]: 76.96 nmol/g
Drug uptake [14]: 0.2 nmol/g
Drug uptake (Thyroid gland): 0.2 nmol/g
Drug uptake [15]: 0.4 nmol/g
Drug uptake [16]: 0.15 nmol/g
Drug uptake (Plasma): 0.05 nmol/g
Drug uptake (Lung): 0.04 nmol/g
Drug uptake (Brain): 0.01 nmol/g
Drug uptake [17]: 0.06 nmol/g
Drug uptake (Spleen): 0.01 nmol/g
Drug uptake (Prostate gland): 0.12 nmol/g
Drug uptake (Pancreas [18]): 0.25 nmol/g
Drug uptake (Blood): 0.12 nmol/g
Drug uptake [19]: 0.18 nmol/g
Drug uptake (Muscle tissue [20]): 0.01 nmol/g
